Experimental data as given in ChEMBL document CHEMBL1127500, “Structure-activity studies of benzimidazole-based DNA-cleaving agents. Comparison of benzimidazole, pyrrolobenzimidazole, and tetrahydropyridobenzimidazole analogues” (1994).

Assays:
Assay type in all cases: functional
HOP-62 = assay: Antitumor activity against HOP-62 cell line; settings: Homo sapiens
Procedure, shortened: (§1)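 Drugs were screened against a panel of up to 60 human cancer cell lines. The end-point was LC50, the drug concentration lethal to 50% of the cancer cells. Values were expressed as log LC50 and plotted as mean graphs centred on the log of the panel-mean LC50. Bars to the right mark lines with lower log LC50 than the mean.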

DLD-1 = assay: Antitumor activity against DLD-1 cell line; settings: Homo sapiens; procedure, shortened: as §1
Malme-3M = assay: Antitumor activity against MALME-3M cell line; settings: Homo sapiens; procedure, shortened: as §1
SK-MEL-2 = assay: Antitumor activity against SK-MEL-2 cell line; settings: Homo sapiens, read-out: Log LC50 (the source's name) (converted); procedure, shortened: as §1
SF-539 = assay: Antitumor activity against SF-539 cell line; settings: Homo sapiens; procedure, shortened: as §1
EKVX = assay: Antitumor activity against EKVX cell line; settings: Homo sapiens; procedure, shortened: as §1
LXFL 529 = assay: Antitumor activity against […] cell line; settings: Homo sapiens; procedure, shortened: as §1
DMS-273 = assay: Antitumor activity against DMS 273 cell line; settings: Homo sapiens, read-out: Log LC50 (the source's name) (converted); procedure, shortened: as §1
A498 = assay: Antitumor activity against Renal cancer A498 cell line; settings: Homo sapiens, read-out: Log LC50 (the source's name) (converted); procedure, shortened: as §1
HCT-116 = assay: Antitumor activity against HCT116 cell line; settings: Homo sapiens, read-out: Log LC50 (the source's name) (converted); procedure, shortened: as §1
NCI-H322M = assay: Antitumor activity against NCI-H322M cell line; settings: Homo sapiens, read-out: Log LC50 (the source's name) (converted); procedure, shortened: as §1
DMS-114 = assay: Antitumor activity against DMS 114 cell line; settings: Homo sapiens; procedure, shortened: as §1
IGROV-1 = assay: Antitumor activity against IGROVI cell line; settings: Homo sapiens; procedure, shortened: as §1
HOP-92 = assay: Antitumor activity against HOP-92 cell line; settings: Homo sapiens, read-out: Log LC50 (the source's name) (converted); procedure, shortened: as §1
M14 = assay: Antitumor activity against M 14 cell line; settings: Homo sapiens; procedure, shortened: as §1
SF-268 = assay: Antitumor activity against SF-268 cell line; settings: Homo sapiens; procedure, shortened: as §1
UO-31 = assay: Antitumor activity against Renal cancer UO-31 cell line; settings: Homo sapiens; procedure, shortened: as §1
MOLT-4 = assay: Antitumor activity against MOLT-4 leukemia cell line; settings: Homo sapiens; procedure, shortened: as §1
M19-MEL = assay: Antitumor activity against M 19-MEL cell line; settings: Homo sapiens; procedure, shortened: as §1
SNB- = assay: Antitumor activity against SNB-71 cell line; settings: Homo sapiens, read-out: Log LC50 (the source's name) (converted)
Procedure, shortened: (§2)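 Screened against a panel of up to 60 human cancer cell lines. Read-out is LC50, the drug concentration lethal to 50% of the cells, expressed as log LC50. The mean log LC50 across the screened lines is the centre line of the mean graph. Each line's deviation from that mean is shown as a bar.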

TK-10 = assay: Antitumor activity against Renal cancer TK-10 cell line; settings: Homo sapiens; procedure, shortened: as §1
U-251 = assay: Antitumor activity against U251 cell line; settings: Homo sapiens; procedure, shortened: as §2
HT-29 = assay: Antitumor activity against HT 29 cell line; settings: Homo sapiens, read-out: Log LC50 (the source's name) (converted); procedure, shortened: as §1
CCRF-CEM = assay: Antitumor activity against CCRF-CEM leukemia cell line; settings: Homo sapiens, read-out: Log LC50 (the source's name) (converted); procedure, shortened: as §1
UACC-257 = assay: Antitumor activity against UACC-257 cell line; settings: Homo sapiens; procedure, shortened: as §2
CAKI-1 = assay: Antitumor activity against Renal cancer CAKI-1 cell line; settings: Homo sapiens, read-out: Log LC50 (the source's name) (converted); procedure, shortened: as §1
NCI-H23 = assay: Antitumor activity against NCI-1123 cell line; settings: Homo sapiens, read-out: Log LC50 (the source's name) (converted); procedure, shortened: as §1
ACHN = assay: Antitumor activity against Renal cancer ACHN cell line; settings: Homo sapiens, read-out: Log LC50 (the source's name) (converted); procedure, shortened: as §1
HCC 2998 = assay: Antitumor activity against HCC2998 cell line; settings: Homo sapiens, read-out: Log LC50 (the source's name) (converted); procedure, shortened: as §1
NCI-H522 = assay: Antitumor activity against NCI-H522 cell line; settings: Homo sapiens; procedure, shortened: as §1
OVCAR-3 = assay: Antitumor activity against OVCAR-3 cell line; settings: Homo sapiens; procedure, shortened: as §1
RPMI-8226 = assay: Antitumor activity against RPMI-8226 leukemia cell line; settings: Homo sapiens, read-out: Log LC50 (the source's name) (converted); procedure, shortened: as §1
SK-MEL-28 = assay: Antitumor activity against SK-MEL-28 cell line; settings: Homo sapiens; procedure, shortened: as §2
OVCAR-8 = assay: Antitumor activity against OVCAR-8 cell line; settings: Homo sapiens, read-out: Log LC50 (the source's name) (converted); procedure, shortened: as §1
SW-620 = assay: Antitumor activity against SW-620 cell line; settings: Homo sapiens; procedure, shortened: as §2
SK-OV-3 = assay: Antitumor activity against SK-OV-3 cell line; settings: Homo sapiens, read-out: Log LC50 (the source's name) (converted); procedure, shortened: as §2
LOX IMVI = assay: Antitumor activity against LOX IMVI cell line; settings: Homo sapiens; procedure, shortened: as §1
RXF 393 = assay: Antitumor activity against Renal cancer RXF-393 cell line; settings: Homo sapiens; procedure, shortened: as §1
A549 = assay: Antitumor activity against A549/ATCC cell line; settings: Homo sapiens; procedure, shortened: as §1
OVCAR-4 = assay: Antitumor activity against OVCAR-4 cell line; settings: Homo sapiens; procedure, shortened: as §1
[1] = Mean log10 LC50 was determined; procedure, shortened: as §2
COLO 205 = assay: Antitumor activity against COLO 205 cell line; settings: Homo sapiens, read-out: Log LC50 (the source's name) (converted); procedure, shortened: as §1
SNB-75 = assay: Antitumor activity against SNB-75 cell line; settings: Homo sapiens; procedure, shortened: as §2
SN12C = assay: Antitumor activity against Renal cancer SN 12C cell line; settings: Homo sapiens; procedure, shortened: as §1
SR = assay: Antitumor activity against SR leukemia cell line; settings: Homo sapiens, read-out: Log LC50 (the source's name) (converted); procedure, shortened: as §2
KM-20L2 = assay: Antitumor activity against KM 20L2 cell line; settings: Homo sapiens; procedure, shortened: as §1
HL-60 = assay: Antitumor activity against HL-60(TB) leukemia cell line; settings: Homo sapiens, read-out: Log LC50 (the source's name) (converted); procedure, shortened: as §1
NCI-H460 = assay: Antitumor activity against NCI-11460 cell line; settings: Homo sapiens, read-out: Log LC50 (the source's name) (converted); procedure, shortened: as §1
KM12 = assay: Antitumor activity against KM 12 cell line; settings: Homo sapiens, read-out: Log LC50 (the source's name) (converted); procedure, shortened: as §1
OVCAR-5 = assay: Antitumor activity against OVCAR-5 cell line; settings: Homo sapiens; procedure, shortened: as §1
786-0 = assay: Antitumor activity against Renal cancer 786-O cell line; settings: Homo sapiens; procedure, shortened: as §1
SK-MEL-5 = assay: Antitumor activity against SK-MEL-5 cell line; settings: Homo sapiens; procedure, shortened: as §2
UACC-62 = assay: Antitumor activity against UACC-62 cell line; settings: Homo sapiens, read-out: Log LC50 (the source's name) (converted); procedure, shortened: as §2
NCI-H226 = assay: Antitumor activity against NCI-H226 cell line; settings: Homo sapiens; procedure, shortened: as §1
K562 = assay: Antitumor activity against K-562 leukemia cell line; settings: Homo sapiens, read-out: Log LC50 (the source's name) (converted); procedure, shortened: as §1
SNB-19 = assay: Antitumor activity against SNB-19 cell line; settings: Homo sapiens; procedure, shortened: as §2

CC(=O)OC1CCCn2c1nc1c2C(=O)C(C)=C(N2CC2)C1=O (stereo unspecified)
LC50 (HOP-62): 1.82 µM | LC50 (DLD-1): 87.1 µM | LC50 (Malme-3M): 2.34 µM | CC50 (SK-MEL-2): 3.8 µM | LC50 (concentration lethal to 50% of cells) (SF-539): 14.1 µM | LC50 (EKVX): 3.98 µM | LC50 (LXFL 529): 4.9 µM | CC50 (DMS-273): 5.37 µM | CC50 (A498): 1.29 µM | CC50 (HCT-116): 17.8 µM | CC50 (NCI-H322M): 26.9 µM | LC50 (DMS-114): 7.76 µM | LC50 (IGROV-1): 30.9 µM | CC50 (HOP-92): > 100 µM | LC50 (M14): 0.794 µM | LC50 (SF-268): 0.692 µM | LC50 (concentration lethal to 50% of cancer cells) (UO-31): 20 µM | LC50 (MOLT-4): > 100 µM | LC50 (M19-MEL): 35.5 µM | CC50 (SNB-): 33.1 µM | LC50 (TK-10): 25.1 µM | LC50 (U-251): 3.39 µM | CC50 (HT-29): 1.82 µM | CC50 (CCRF-CEM): > 100 µM | LC50 (UACC-257): 3.8 µM | CC50 (CAKI-1): 3.31 µM | CC50 (NCI-H23): 3.98 µM | CC50 (ACHN): 25.7 µM | CC50 (HCC 2998): 3.09 µM | LC50 (NCI-H522): 3.72 µM | LC50 (OVCAR-3): 6.31 µM | CC50 (RPMI-8226): > 100 µM | LC50 (SK-MEL-28): 6.03 µM | CC50 (OVCAR-8): 5.62 µM | LC50 (SW-620): 53.7 µM | CC50 (SK-OV-3): 7.08 µM | LC50 (LOX IMVI): 5.37 µM | LC50 (RXF 393): 4.68 µM | LC50 (A549): 32.4 µM | LC50 (OVCAR-4): 5.89 µM | Mean log LC50 [1]: -5.04 | CC50 (COLO 205): 18.2 µM | LC50 (SNB-75): 4.57 µM | LC50 (SN12C): 4.17 µM | CC50 (SR): > 100 µM | LC50 (concentration lethal to 50% of cells) (KM-20L2): 4.68 µM | CC50 (HL-60): > 100 µM | CC50 (NCI-H460): 0.676 µM | CC50 (KM12): 5.25 µM | LC50 (OVCAR-5): 4.9 µM | LC50 (786-0): 43.7 µM | LC50 (SK-MEL-5): 0.661 µM | CC50 (UACC-62): 4.9 µM | LC50 (NCI-H226): 3.98 µM | CC50 (K562): > 100 µM | LC50 (SNB-19): 5.89 µM
